Consider seven compounds from article PMC7439260 (ACS Omega, 2020).

Structures can show the parent of a compound that is named as a salt. Where a SMILES comes first, the peptide text is derived from it. [ ]: non-standard residue; d: D form. Hyp = O=C(O)[C@@H]1C[C@@H](O)CN1

The test system of data set [1] is platelet aggregation induced by ADP. The following applies: read-out: IC50 of antiplatelet activity induced by ADP; cited from earlier work.
The subject of data set [2] is bleeding time. The experiment in a line: Tail bleeding assay. Type of data set: in vivo, ICR mice. The following applies: mice, n = 10; for Effect on bleeding time (BT) (in words): doses of 300 and 400 μmol/kg b.w. oral; for Bleeding time (BT): 100 μmol/kg b.w. oral, tail cut 3 mm, saline 37 °C, maximum 900 s.
For data set [3], the system named is thymus and spleen. The experiment in a line: Thymus index and spleen index. Type of data set: in vivo, ICR mice. The following applies: oral administration at doses of 300 or 450 μmol/kg b.w.; mice. The method, boiled down: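 The same orally dosed ICR mice (300 or 450 μmol/kg b.w. peptide, saline vehicle) were weighed and sacrificed after the tail-bleeding test. Thymus and spleen were excised, washed in PBS, blotted and weighed. Indices were computed as organ weight / body weight (mg/g). Gross appearance of the organs was checked for atrophy, hyperplasia or swelling.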

Data set [4] has as its system platelet aggregation induced by ADP. As to the kind of experiment: Inhibition of ADP-induced platelet aggregation in vitro. The following applies: data not shown. The format is cell-based, rat. The method, boiled down:
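Rat aortic blood was anticoagulated with sodium citrate (1:9, v/v) and spun at 50 × g for 10 min to give PRP. A further 750 × g, 10 min spin gave PPP, used to dilute PRP to 2–3 × 10^8. PRP was preincubated with buffer or peptide for 5 min at 37 °C, then ADP (0.1 mM) was added. Aggregation at 5 min was read on an aggregometer. Inhibition % was calculated versus the buffer control, and IC50 was derived by curve fitting.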

Data set [5] relates to human platelet aggregation. The following applies: at 1 mg/mL; cited from earlier work.

SSGE: in data set [1], the IC50 – broadly, the midpoint of a concentration-inhibition curve – was 480 µM. On to `N[C@@H](CC(=O)O)C(=O)N[C@@H](CCC(=O)O)C(=O)NCC(=O)N1CCC[C@H]1C(=O)O` [DEGP, Asp-Glu-Gly-Pro] (H-DEGP-OH), for which the “Effect on bleeding time (BT) (in words)” value in data set [2] is “no significant increase in BT”. In addition, the “Acute toxicological effects (in words)” value in data set [3] is reported as “no acute toxicological effects”. In the case of VFPQ, the “Activity against ADP-induced platelet aggregation (in words)” value in data set [4] is recorded as “poor activities”. As for `O=C(O)CC[C@H](NC(=O)CNC(=O)[C@@H]1C[C@@H](O)CN1)C(=O)N[C@@H](Cc1ccccc1)C(=O)NCC(=O)O` [OGEFG, Hyp-Gly-Glu-Phe-Gly] (H-[Hyp]GEFG-OH), the “Effect on bleeding time (BT) (in words)” value in data set [2] is reported as “no significant increase in BT”. The “Acute toxicological effects (in words)” value in data set [3] is reported as “no acute toxicological effects”. In the case of LTFPRIVFVLG, in data set [5], the “Inhibition of platelet aggregation” value is given as 76.69%. Turning to `CC(=O)Oc1ccccc1C(=O)O` [aspirin, Aspirin, reference compound], the “Bleeding time (BT)” value in data set [2] is recorded as 5.345 min.

`COC(=O)[C@H](c1ccccc1Cl)N1CCc2sccc2C1` [clopidogrel, clopidogrel hydrogen sulfate, reference compound]: the “Bleeding time (BT)” value in data set [2] was more than 15 min.
